RGS4-Gao reg – modulates binding of RGS4 to human Galphao | P09471 | Multiplexed bead flow cytometry; actives lie on both sides | binding response (% of control), % at 10 µM | actives 0.33% (n = 220,000); in the data active means binding response below about 49% or above about 150%; inactive means in between;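 further: fluorescent Galphao activated with aluminum fluoride binding bead-coupled RGS4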
Target sequence (P09471 whole entry, looked up): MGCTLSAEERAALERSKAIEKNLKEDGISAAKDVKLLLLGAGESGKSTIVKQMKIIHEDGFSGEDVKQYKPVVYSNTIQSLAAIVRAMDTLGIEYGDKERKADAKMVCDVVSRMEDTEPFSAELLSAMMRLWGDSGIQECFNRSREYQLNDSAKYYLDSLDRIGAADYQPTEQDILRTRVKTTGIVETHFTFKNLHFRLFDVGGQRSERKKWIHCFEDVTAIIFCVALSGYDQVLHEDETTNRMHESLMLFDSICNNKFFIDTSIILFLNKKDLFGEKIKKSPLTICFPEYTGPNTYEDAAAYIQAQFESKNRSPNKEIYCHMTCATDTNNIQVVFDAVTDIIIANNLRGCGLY
RGS7-Gao – regulators of human RGS7-Galphao interaction; Multiplexed bead flow cytometry, RGS7-Galphao binding; actives lie on both sides; binding response (% of control), % at 10 µM; actives 0.35% (n = 220,000); in the data active means binding response below about 49% or above about 150%; inconclusive means no clear call, values can overlap the other calls; inactive means in between;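 further: fluorescent Galphao held in activated GDP-AlF4 state binding bead-coupled RGS7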
RGS16-Gao HTS – regulators of human RGS16-Galphao interaction; O15492+P09471; bead-based flow cytometry RGS16-Galphao binding, fluorescence; actives lie on both sides; binding response (% of control), % at 10 µM; actives 0.38% (n = 220,000);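 further: Galphao activated by GDP with aluminum fluoride before binding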
Target sequence (O15492 whole entry, looked up): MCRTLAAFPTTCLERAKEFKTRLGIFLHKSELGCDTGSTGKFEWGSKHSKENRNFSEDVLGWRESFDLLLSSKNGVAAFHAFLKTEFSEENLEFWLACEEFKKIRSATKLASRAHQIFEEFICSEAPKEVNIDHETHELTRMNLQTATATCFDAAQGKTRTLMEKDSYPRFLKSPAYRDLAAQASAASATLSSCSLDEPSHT
Target sequence (P09471 whole entry, looked up): as the sequence (P09471 whole entry, looked up) above
RGS8-Gao – human RGS8-Galphao interaction regulation | P09471 | multiplexed bead flow cytometry, RGS8-Galphao binding; actives lie on both sides | response (percent of control binding), % at 10 µM | actives 0.34% (n = 220,000); in the data active means response below about 60% or above about 140%; inactive means in between;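 further: Galphao activated as the GDP aluminium fluoride complex binding bead-coupled RGS8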
Calb biofilm kill – mixtures killing C. albicans biofilm; AID 1242; inhibition, % at 7.6 µM; C. albicans biofilm persisters + clotrimazole, fluorescence viability; primary screen in compound mixtures of four per well; actives 0.02% (n = 120,000);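 active means inhibition above 30.3% in the primary screen of four-compound pools, then above 30% when the compound was retested; inconclusive means passed the primary limit but could not be retested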;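 further: compounds exposed to preformed 24 h biofilms for 48 h; 0% = untreated biofilm control and 100% = clotrimazole plus chlorhexidine kill blank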
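System: C. albicans CAF4-2 wild-type biofilms; Medium: RPMI/MOPS medium, pH 7.0; Reagent: Clotrimazole, 50 µg/mL; Times: biofilm formation 24 h, compound exposure 48 h, 37 °C; Detection: 2-h Alamar Blue fluorescence, 535/590 nm excitation/emission; Evaluation: percent inhibition of biofilm viability.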
RGS-Gao – modulates binding between human RGS4 and Galphao; multiplexed bead flow cytometry, RGS–Galpha-o binding; shares compounds with RGS16-Gao HTS; AID 1504; RGS4–Galpha-o binding response, % at 10 µM; actives 99% (n = 1,600);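 further: fluorescently labeled Galpha-o bound to GDP with aluminium fluoride binding biotinylated RGS beads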
Biotin-avidin – biotin-avidin bead binding disruption counter-screen; inhibition, % at 10 µM; streptavidin beads, fluorescein-biotin binding, flow cytometry; 1,700 tested, under 10 active; AID 1783; shares compounds with RGS16-Gao HTS;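 active means inhibition above 50%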;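 further: median green fluorescence of gated singlet beads compared with DMSO control wells; 0% = DMSO wells and 100% = complete loss of bead fluorescence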
RGS8-Gao confirm – RGS8-Galphao interaction regulation, single point confirmation; shares compounds with RGS16-Gao HTS; binding response (% of control), % at 10 µM; AID 1836; actives 3% (n = 1,700); bead-based flow cytometry RGS8-Galphao binding, fluorescence; actives lie on both sides; in the data active means binding response below about 72% or above about 130%; inactive means in between;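 further: Galphao activated as GDP AlF4 complex before binding bead RGS8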
RGS7-Gao single – confirmation of regulators of human RGS7-Galphao interaction; response (percent of control binding), % at 10 µM; actives 7.8% (n = 1,700); bead-based flow cytometry RGS7-Galphao binding; actives lie on both sides; AID 1837; shares compounds with RGS16-Gao HTS; in the data active means response below about 75% or above about 130%; inactive means in between;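 further: fluorescent Galphao activated with GDP and aluminum fluoride binding bead-coupled RGS7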
RGS16-Gao conf – RGS16-Galphao interaction regulation, single point confirmation | actives 4% (n = 1,700) | shares compounds with RGS16-Gao HTS | response (% of control binding), % at 10 µM | AID 1838 | bead-based flow cytometry, RGS16-Galphao binding; actives lie on both sides; in the data active means response below about 74% or above about 130%; inactive means in between;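 further: Galphao activated as the GDP aluminium fluoride complex binding bead-coupled RGS16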
RGS4-Gao single – confirmation of regulators of human RGS4-Galphao interaction; actives 4% (n = 1,700); binding response (% of control), % at 10 µM; shares compounds with RGS16-Gao HTS; RGS4-Galphao binding, multiplexed bead flow cytometry; actives lie on both sides; in the data active means binding response below about 74% or above about 130%; inactive means in between
RGS19-Gao conf – RGS19-Galphao interaction regulation, single point confirmation; shares compounds with RGS16-Gao HTS; actives 5% (n = 1,700); response (percent of control binding), % at 10 µM; bead-based flow cytometry RGS19-Galphao binding; actives lie on both sides; in the data active means response below about 50% or above about 160%; inactive means in between;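 further: 100% = no compound control and 0% = blank background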
* hit, by the source's call; i = inactive; ? = inconclusive; / = no result shown; [ ] = another dose, or the depositor's remark. An excerpt weighted towards active compounds, which were near 0.74% of everything screened. Unless noted, how the calls were made is not given here.

SMILES	RGS4-Gao reg	RGS7-Gao	RGS16-Gao HTS	RGS8-Gao	Calb biofilm kill	RGS-Gao	Biotin-avidin	RGS8-Gao confirm	RGS7-Gao single	RGS16-Gao conf	RGS4-Gao single	RGS19-Gao conf
CCOC(=O)N1CCN(CC(=O)Nc2c(C(=O)OC)[nH]c3ccccc23)CC1	124	175*[activator]	103	98	/	124*	0	106	99	110	107	100
CCCCCCC(=O)c1c(C)[nH]c(C(=O)OCC)c1C	120	121	/	/	/	/	2	99	99	102	100	79
Cc1ccc(OCCn2nc3ccccc3n2)c(C)c1	121	192*[activator]	107	96	/	121*	0	101	105	106	106	88
CCOC(=O)C1=C(N)OC2=C(C(=O)CCC2)C1c1ccccc1OCC (stereo unspecified)	135	296*[activator]	111	97	/	135*	0	97	93	97	99	99
Clc1ccc(-c2csc3ncnc(Cl)c23)cc1	105	103	104	102	12	/	/	/	/	/	/	/
Cc1c(C(=O)NNc2cc(=O)n(C)c(=O)n2C)cccc1[N+](=O)[O-]	105	105	103	106	16	/	/	/	/	/	/	/
Cc1cc(-c2csc(N)n2)c(C)n1-c1ccc(Cl)c(Cl)c1	99	106	81	102	13	/	/	/	/	/	/	/
COc1ccc(OCC2c3cc(OC)c(OC)cc3CCN2C(=O)C(C)C)cc1 (stereo unspecified)	101	105	112	104	12	/	/	/	/	/	/	/
CN(CC(=O)N1CCCC1)S(=O)(=O)c1ccc2ccccc2c1	105	106	106	109	-1	/	/	/	/	/	/	/
COc1cc(OC)c(/C=N/NC(=O)c2ccc(Cn3nc([N+](=O)[O-])cc3C)cc2)c(OC)c1	106	?	104	104	25	/	/	/	/	/	/	/
CC1CCN(c2ccccc2N)CC1	163*[activator]	153*[activator]	167	131	/	/	1	91	83	85	88	48*
FC(F)(F)c1nnc2ccc(N3CCCCCC3)nn12	149	122	/	173*[activator]	/	149*	-1	101	88	93	96	96
NS(=O)(=O)c1ccc(CCNC(=O)C2CCC(Cn3c(=S)[nH]c4ccccc4c3=O)CC2)cc1 (stereo unspecified)	22*	17*	11*	13*	6	/	1	103	105	105	103	101
Nc1nc(-c2c[nH]c3ccccc23)cs1	99	102	100	99	/	/	/	/	/	/	/	/
O=C(CC(C(=O)N1CCc2ccccc21)n1ccnc1)NCc1ccccc1 (stereo unspecified)	115	113	476	143*[activator]	/	115*	2	102	104	104	102	100
O=C(Nc1ccccc1)n1cc(-c2ccccn2)c(N2CCOCC2)n1	103	102	103	101	17	/	/	/	/	/	/	/
COC(=O)c1ccccc1NC(=S)N(Cc1ccc2c(c1)OCO2)Cc1cc2cc(C)ccc2[nH]c1=O	107	113	264*[activator]	128	18	107*	-1	101	101	100	100	88
CCOC(=O)CN1C(=O)S/C(=C/c2ccc3c(c2)n(C)c(=O)n3C)C1=O	85	84	23*	84	18	85*	-2	101	97	99	98	114
CN(c1ccccc1)S(=O)(=O)c1cccc(C(=O)Nc2ccc3c(c2)CCC3)c1	102	91	18*	87	16	102*	-1	101	103	103	102	94
CC1CCCC(C)N1c1nnc(N)s1 (stereo unspecified)	53	55	20*	57*	7	53*	0	102	102	103	104	104
CC(=O)Nc1ccc(S(=O)(=O)NCC(=O)OCC(=O)N2CCN(c3ccccc3)CC2)cc1	82	79	21*	71	-11	82*	-2	98	89	95	94	82
CN1CCN(C(c2cccc(C(F)(F)F)c2)c2nnnn2Cc2ccccc2)CC1 (stereo unspecified)	126	120	348	144*[activator]	/	126*	1	100	100	102	101	105
OC[C@@H](O)[C@H](O)C(/C=N/Nc1ccccc1)=N\Nc1ccccc1	104	?	103	100	19	/	/	/	/	/	/	/
CN(C)/C=C/C(=O)c1cnc(-c2ccc(Cl)cc2)s1	3.1*	2.5*	-6.2*	7.8*	-2	/	0	99	91	99	96	96
O=C(NCc1cccnc1)c1ccc(COc2cccc3ccccc23)o1	49*	47*	41	56*	/	/	2	102	95	101	100	91
SMILES	RGS4-Gao reg	RGS7-Gao	RGS16-Gao HTS	RGS8-Gao	Calb biofilm kill	RGS-Gao	Biotin-avidin	RGS8-Gao confirm	RGS7-Gao single	RGS16-Gao conf	RGS4-Gao single	RGS19-Gao conf
C#CCNC(=O)C1=C[C@@H](c2ccc(C(F)(F)F)cc2)[C@H](CCCO)[C@@H](OCC)O1	101	101	97	100	18	/	/	/	/	/	/	/
CN(C)S(=O)(=O)c1cccc(NC(=S)NN=C(Cc2ccccc2)Cc2ccccc2)c1	91	51	101	54*	8	91*	1	101	104	102	107	98
CCOC(=O)c1sc(Nc2nc3cc4c(cc3s2)OCO4)cc1C	583*[activator]	666*[activator]	938*[activator]	171*[activator]	17	/	2	92	69*	80	80	48*
CC(C)(C)NC(=S)NC(C)(C)C	101	?	100	101	7	/	/	/	/	/	/	/
COC(=O)c1ccc(NC(=O)Cn2nc(C)cc2C)cc1	98	97	101	102	9	/	/	/	/	/	/	/
O=C(NC(C(=O)N/N=C/c1ccccn1)c1n[nH]c(=O)c2ccccc12)c1ccccc1 (stereo unspecified)	104	?	102	102	17	/	/	/	/	/	/	/
COc1cc(OC)cc(C(=O)N[C@H](C(=O)OCC(=O)Nc2ccc(F)c(F)c2F)C(C)C)c1	98	?	102	100	3	/	/	/	/	/	/	/
Cc1cc(NC(=O)Nc2cc(C)nn2-c2ccccc2)n(-c2ccccc2)n1	102	101	105	100	/	/	/	/	/	/	/	/
CCOc1cc(/C=C(\C#N)C(=O)NCc2cccnc2)ccc1O	103	104	101	101	12	/	/	/	/	/	/	/
